Assay results reported in ChEMBL document CHEMBL1136326, “New benzylidenethiazolidinediones as antibacterial agents” (2003).
In brackets after ≈: the same amount, converted by molar mass.

Experiments:
Format in all cases: functional
Staphylococcus aureus = assay: Minimal inhibitory concentration (antibacterial activity) against Staphylococcus aureus Oxford (SAUR)
In short: (§1)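 Broth microdilution in cation-adjusted Mueller Hinton broth. Compounds in DMSO were diluted 1:10 with water to a 256 ug/mL solution, then serially 2-fold diluted, giving 0.06 to 64 μg/mL. Inoculum about 1 × 10^6 cfu/mL. Incubation at 35 C for 24 h. MIC is the lowest concentration that inhibits visible growth.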

[1] = Minimal inhibitory concentration (antibacterial activity) against […] ERY2 (SPNE); in short: as §1
Enterococcus faecalis = assay: Minimal inhibitory concentration (antibacterial activity) against Enterococcus faecalis 7 (EFAE); in short: as §1
[2] = Staphylococcus aureus, read-out: MIC
[3] = Streptococcus pneumoniae, read-out: MIC
[4] = Enterococcus faecalis, read-out: MIC

| Structure (SMILES) | MIC (Staphylococcus aureus; [2]) | MIC [1, 3] | MIC (Enterococcus faecalis; [4]) | MIC (Staphylococcus aureus) | MIC [1] | MIC (Enterococcus faecalis) |
| --- | --- | --- | --- | --- | --- | --- |
| CCCc1c(OCC(O)COc2ccc(CC3SC(=O)NC3=O)cc2)ccc(Cl)c1Cl (centres undefined) | 8 mg/L (≈ 16.5 µM) | 8 mg/L (≈ 16.5 µM) | 16 mg/L (≈ 33 µM) | – | – | – |
| CCCc1c(OCC(O)COc2ccc(/C=C3\OC(=O)NC3=O)cc2)ccc(Cl)c1Cl (centres undefined) | 16 mg/L (≈ 34.3 µM) | 32 mg/L (≈ 68.6 µM) | 16 mg/L (≈ 34.3 µM) | – | – | – |
| O=C1NC(=O)/C(=C/c2ccc(OCC(O)COc3ccccc3)cc2)S1 (centres undefined) | > 64 mg/L | 64 mg/L (≈ 172 µM) | > 64 mg/L | – | – | – |
| O=C1NC(=O)/C(=C/c2ccc(OCC(O)COc3ccc(Cl)c(Cl)c3)cc2)S1 (centres undefined) | > 64 mg/L | > 64 mg/L | > 64 mg/L | – | – | – |
| CCCc1cc(Cl)c(Cl)cc1OCC(O)COc1ccc(/C=C2\SC(=O)NC2=O)cc1 (centres undefined) | 8 mg/L (≈ 16.6 µM) | 4 mg/L (≈ 8.29 µM) | 8 mg/L (≈ 16.6 µM) | – | – | – |
| CCCc1c(OC[C@H](O)COc2ccc(/C=C3\SC(=O)NC3=O)cc2)ccc(Cl)c1Cl | 1 mg/L (≈ 2.07 µM) | 1 mg/L (≈ 2.07 µM) | 64 mg/L (≈ 133 µM) | – | – | – |
| CCCc1c(OCCCOc2ccc(/C=C3\SC(=O)NC3=O)cc2)ccc(Cl)c1Cl | > 64 mg/L | > 64 mg/L | > 64 mg/L | – | – | – |
| CCCc1c(OCC(O)COc2ccc(/C=C3\NC(=O)NC3=O)cc2)ccc(Cl)c1Cl (centres undefined) | 4 mg/L (≈ 8.6 µM) | 4 mg/L (≈ 8.6 µM) | 4 mg/L (≈ 8.6 µM) | – | – | – |
| CCCc1c(OCC(N)COc2ccc(/C=C3\SC(=O)NC3=O)cc2)ccc(Cl)c1Cl (centres undefined) | 16 mg/L (≈ 33.2 µM) | 2 mg/L (≈ 4.15 µM) | 32 mg/L (≈ 66.5 µM) | – | – | – |
| CCCc1ccccc1OCC(O)COc1ccc(/C=C2\SC(=O)NC2=O)cc1 (centres undefined) | 16 mg/L (≈ 38.7 µM) | 2 mg/L (≈ 4.84 µM) | > 64 mg/L | – | – | – |
| CCc1ccccc1OCC(O)COc1ccc(/C=C2\SC(=O)NC2=O)cc1 (centres undefined) | 16 mg/L (≈ 40.1 µM) | 16 mg/L (≈ 40.1 µM) | 32 mg/L (≈ 80.1 µM) | – | – | – |
| CCCc1c(OCC(O)COc2ccc(/C=C3\SC(=O)N(C)C3=O)cc2)ccc(Cl)c1Cl (stereo in doubt; 6) | – | – | – | >64 mg/L | >64 mg/L | >64 mg/L |
| CCCc1c(OCC(O)COc2ccc(/C=C3\SC(=O)N(C)C3=O)cc2)ccc(Cl)c1Cl (stereo in doubt; 12) | – | – | – | 8 mg/L (≈ 16.1 µM) | 1 mg/L (≈ 2.01 µM) | 4 mg/L (≈ 8.06 µM) |

The remaining lines, values ahead:

| MIC (Staphylococcus aureus; [2]) | MIC [1, 3] | MIC (Enterococcus faecalis; [4]) | MIC (Staphylococcus aureus) | MIC [1] | MIC (Enterococcus faecalis) | Structure (SMILES) |
| --- | --- | --- | --- | --- | --- | --- |
| > 64 mg/L | 64 mg/L (≈ 138 µM) | 64 mg/L (≈ 138 µM) | – | – | – | CCCc1c(OCC(O)COc2ccc(/C=C3\CC(=O)NC3=O)cc2)ccc(Cl)c1Cl (centres undefined) |
| > 64 mg/L | > 64 mg/L | > 64 mg/L | – | – | – | CCCc1c(OCC(=O)COc2ccc(/C=C3\SC(=O)NC3=O)cc2)ccc(Cl)c1Cl |
| 64 mg/L (≈ 166 µM) | 32 mg/L (≈ 83 µM) | > 64 mg/L | – | – | – | Cc1ccccc1OCC(O)COc1ccc(/C=C2\SC(=O)NC2=O)cc1 (centres undefined) |
| 2 mg/L (≈ 4.15 µM) | 2 mg/L (≈ 4.15 µM) | 4 mg/L (≈ 8.29 µM) | – | – | – | CCCc1c(OC[C@@H](O)COc2ccc(/C=C3\SC(=O)NC3=O)cc2)ccc(Cl)c1Cl |
| > 64 mg/L | > 64 mg/L | > 64 mg/L | – | – | – | O=C1NC(=O)/C(=C/c2ccc(OCC(O)COc3ccc(Cl)c(Cl)c3Cl)cc2)S1 (centres undefined) |
